Laboratory results from ChEMBL document CHEMBL1125032, “Structure-activity relationship of antiestrogens. Effect of the side chain and its position on the activity of 2,3-diaryl-2H-1-benzopyrans” (J Med Chem, 1990).

Experiments:
[1] = target: Estrogen receptor beta (Rattus norvegicus) (UniProt Q62986); experiment: Mean percent inhibition of Estrogen receptor beta in rat; parameters: concentration or dose not given beside the values; conditions: concentration not given here
Method in brief: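 Immature female rats were dosed subcutaneously with 10 µg/rat for three days together with 0.3 µg E2 at a separate site. Uterine weight was read 24 h after the last dose. Inhibition of E2-stimulated uterine growth was calculated from the mean uterine weights of the vehicle-alone, E2-alone and compound-plus-E2 groups.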

[2] = target: T1, Estrogen receptor (Rattus norvegicus) (UniProt P06211+Q62986); experiment: Relative binding affinity against estrogen receptor(ER); type: protein assay
Method in brief: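 Uterine cytosol came from immature rats primed with 0.1 µg E2 24 h before sacrifice. It was incubated 18–20 h at 4 °C, in triplicate, with competitor (10⁻⁴–10⁻⁹ M) and ³H-E2 (5×10⁻⁹ M) in TEA buffer, pH 7.4, containing 7% DMF. Free ligand was removed with charcoal-dextran (20 min), and bound radioactivity was measured by scintillation counting.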

[3] = target: Anti-estrogen binding site (AEBS) (Homo sapiens) (UniProt Q15125+Q9UBM7); experiment: Relative binding affinity against Antiestrogen binding site(AEBS); type: functional; conditions: Rattus norvegicus
Method in brief: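 Rat liver microsomal fraction was first incubated 2 h at 4 °C with 2 µM diethylstilbestrol to saturate ER sites. It was then incubated 18 h at 4 °C with competitor (1×10⁻⁹ to 3×10⁻⁶ M) and ³H-tamoxifen (1×10⁻⁹ M) in 35% DMF–TEA buffer. Charcoal-dextran was added for 15 min at 4 °C, the tubes were centrifuged at 1000g, and the supernatant was counted.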

[4] = target: T1, Estrogen receptor (Rattus norvegicus); experiment: Antiestrogenic activity in presence of unlabeled estradiol as mean uterine weight in rats after 0.3 ug dose; type: functional
Method in brief: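 Immature female Charles Foster rats (21–23 days old, 25–40 g) were given 10 µg/rat of compound subcutaneously in 0.1 mL propylene glycol–0.9% saline (1:1, v/v) on three consecutive days. They were co-injected with 0.3 µg E2 at a different site. Controls got E2 plus vehicle. Uteri were weighed 24 h after the last injection. Values are mean ± SD, 6–9 animals.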

[5] = target: T1, Estrogen receptor (Rattus norvegicus); experiment: Estrogenic activity as mean uterine weight in rats on 10 ug dose; type: functional
Method in brief: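 Immature female Charles Foster rats (21–23 days old, 25–40 g) received 10 µg/rat subcutaneously, suspended in 0.1 mL propylene glycol–0.9% saline (1:1, v/v), daily for three days. Controls received vehicle alone. Uterine wet weight was taken at autopsy 24 h after the final dose and given as mean ± SD in mg from 6–9 animals.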

Estrogen receptor beta (Rattus norvegicus), sequence (Q62986 whole entry): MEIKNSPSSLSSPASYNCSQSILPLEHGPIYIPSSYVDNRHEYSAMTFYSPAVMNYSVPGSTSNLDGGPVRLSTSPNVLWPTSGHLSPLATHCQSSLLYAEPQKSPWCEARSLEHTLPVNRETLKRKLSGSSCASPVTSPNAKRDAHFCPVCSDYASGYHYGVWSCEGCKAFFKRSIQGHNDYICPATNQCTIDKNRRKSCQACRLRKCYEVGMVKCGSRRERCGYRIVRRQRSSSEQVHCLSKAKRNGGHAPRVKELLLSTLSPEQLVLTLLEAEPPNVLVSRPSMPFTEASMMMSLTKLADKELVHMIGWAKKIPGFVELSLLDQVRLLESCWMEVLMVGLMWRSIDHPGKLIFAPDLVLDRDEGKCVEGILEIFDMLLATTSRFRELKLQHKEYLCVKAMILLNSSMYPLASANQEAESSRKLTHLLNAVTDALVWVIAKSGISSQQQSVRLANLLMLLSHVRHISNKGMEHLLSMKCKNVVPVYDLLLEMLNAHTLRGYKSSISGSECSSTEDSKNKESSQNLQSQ

SMILES	inhibition [1] [%]	relative binding affinity (RBA) [2]	relative binding affinity (RBA) [3]	Mean weight [4] [mg]	Mean weight [5] [mg]
C1=C(c2ccccc2)C(c2ccc(OCCN3CCCCC3)cc2)Oc2ccccc21 (configuration not stated)	75	0.3	225	–	–
C1=C(c2ccccc2)C(c2cccc(OCCN3CCCCC3)c2)Oc2ccccc21 (configuration not stated)	0	< 0.001	–	42.2	17.4
CC1=C(c2ccccc2)C(c2ccc(OCCN3CCCC3)cc2)Oc2ccccc21 (configuration not stated)	56	9.9	150	27	27.2
C1=C(c2ccccc2)C(c2ccccc2OCCN2CCCCC2)Oc2ccccc21 (configuration not stated)	0	< 0.001	–	43.1	11.1
CCC1=C(c2ccccc2)C(c2ccc(OCCN3CCCC3)cc2)Oc2cc(OC)ccc21 (configuration not stated)	0	2.1	51	40.6	34.5
C1=C(c2ccccc2)C(c2ccc(OCCN3CCCCCC3)cc2)Oc2ccccc21 (configuration not stated)	61	0.24	153	23.1	19.3
C1=C(c2ccccc2)C(c2ccc(OCCN3CCCC3)cc2)Oc2ccccc21 (configuration not stated)	56	0.5	134	26.6	–
CN(C)CCOc1ccc(C2Oc3ccccc3C=C2c2ccccc2)cc1 (configuration not stated)	30	0.11	98	36.5	33.9
CCCCNCC(O)COc1ccc(C2Oc3ccccc3C=C2c2ccccc2)cc1 (configuration not stated)	0	–	–	45.9	8.7
COc1ccc2c(c1)OC(c1ccc(OCCN3CCCC3)cc1)C(c1ccccc1)=C2 (configuration not stated)	48	0.4	66	–	–
OCC(O)COc1ccc(C2Oc3ccccc3C=C2c2ccccc2)cc1 (configuration not stated)	–	–	–	38.8	20.7
Oc1ccc(C2Oc3ccccc3C=C2c2ccccc2)cc1 (configuration not stated)	0	0.05	–	45.5	12.6
